# Experimental data pooled from the literature.
SMILES,host,matrix,route,dose,setting,endpoint,value
CC(C)[C@@H](CS(=O)(=O)C(C)C)N1C(=O)[C@@](C)(CC(=O)O)C[C@H](c2cccc(Cl)c2)[C@H]1c1ccc(Cl)cc1,FVB mouse,brain,intravenous,20 mg/kg,single dose,AUC(0-inf),172 ng·h/mL
CCOC(=O)c1c(NC(=O)CNC(C)C)sc2c1CCCCC2,male mouse,plasma,intraperitoneal,100 mg/kg,single dose,AUC(0-inf),19300 ng·h/mL
COCC(=O)N1CCc2[nH]c3c(Cl)c(Cl)ccc3c2[C@@H]1C,C57BL/6 mouse,blood,intravenous,1 mg/kg,,AUC(0-inf),3.28 µM·h
O=C1CCC(N2Cc3cc(CO)c(F)cc3C2=O)C(=O)N1 (centres unmarked),male CD-1 mouse,plasma,intravenous,1 mg/kg,,AUC(0-inf),316 ng·h/mL
OCc1ccc(-c2nn(Cc3ccccc3)c3ccccc23)o1,male CD-1 mouse,plasma,oral,10 mg/kg,,AUC(0-t),218 ng·h/mL
NCc1cc2c(cc1F)C(=O)N(C1CCC(=O)NC1=O)C2 (centres unmarked),male CD-1 mouse,plasma,intravenous,1 mg/kg,,AUC(0-inf),149 ng·h/mL
Cc1ccc(CCC(=O)Nc2nnc(S(N)(=O)=O)s2)cc1,male BALB/c mouse,plasma,oral,20 mg/kg,,AUC,12.5 µM·h
OCc1nc2ccc(NCc3ccc(C(F)(F)F)cc3)cc2[nH]1,male BALB/c mouse,plasma,intravenous,1 mg/kg,,AUC(0-inf),482 ng·h/mL
CN(C)C(=O)c1cc2cnc(Nc3ccc(-c4ccc5c(=O)cc(N6CCOCC6)oc5c4)cc3)nc2n1C1CCCC1.Cl,BALB/c mouse,plasma,intravenous,2 mg/kg,,AUC(0-inf),2790 ng·h/mL
O=C1CCC(N2Cc3cc(C4CCN(Cc5ccccc5)CC4)ccc3C2=O)C(=O)N1 (centres unmarked),male CD-1 mouse,plasma,oral,3 mg/kg,,AUC(0-inf),603 ng·h/mL
Cc1nc2ccc(OCc3ccc(C(F)(F)F)cc3)cc2[nH]1,male BALB/c mouse,plasma,intravenous,1 mg/kg,,AUC(0-inf),3800 ng·h/mL
COc1cccc2c(N3CCC(CCP(=O)(O)O)CC3)ncnc12,female C57BL/6 mouse,brain,subcutaneous,50 mg/kg,,AUC(0-inf),751 ng·h/mL
NCc1ccc(-c2nn(Cc3ccccc3)c3ccccc23)o1,male CD-1 mouse,plasma,intravenous,5 mg/kg,,AUC(0-t),1310 ng·h/mL
C[C@@H]1COCCN1c1cc(=O)n2c(n1)N(Cc1cncc(Cl)c1)[C@H](C(F)(F)F)CC2,C57BL/6 mouse,plasma,intraperitoneal,10 mg/kg,single dose,AUC(0-inf),3280 ng·h/mL
